From ChEMBL document CHEMBL4834420, “Projected Dose Optimization of Amino- and Hydroxypyrrolidine Purine PI3Kδ Immunomodulators” (J Med Chem, 2021) come the findings set out here.

A short description of series [1]: Intrinsic clearance in Wistar Han rat at 0.5 mg/kg, iv or 1 mg/kg, po. The format is ADME, organism-based. As to conditions: in vivo.
Series [2] in a line: Dissociation constant, pKa of compound. The format is physicochemical.
Series [3] in a line: Trough plasma concentration C57BL/6 mouse at 100 mg/kg. The format is ADME, organism-based. To be noted: in vivo, read-out: Cmin. The method in brief:
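C57BL/6-Foxp3-GFP reporter mice were dosed at 30 and 100 mg/kg/day for up to 7 days, with exposure determined at 100 mg/kg. The unbound Cmax and trough values were derived from total plasma levels. Treg readout was bioluminescence imaging 10 min after 3 mg luciferin ip, reported as radiance in photons/s/cm²/steradian.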

In series [4] the target is Sodium channel protein type 5 subunit alpha (Homo sapiens, UniProt Q14524). Put plainly: Inhibition of Nav1.5 (unknown origin).
Series [5] in a line: Trough plasma concentration Brown Norway rat at 30 mg/kg, po. As to conditions: in vivo, read-out: Cmin. The format is ADME, organism-based.
The nature of series [6]: Volume of distribution in Beagle dog. The format is ADME, Canis lupus familiaris. As to conditions: in vivo.
The nature of series [7]: Plasma clearance in C57BL/6 mouse at 1 mg/kg, iv or 3 mg/kg, po. In kind it is ADME, organism-based.
Series [8] concerns the target T1, Phosphatidylinositol 4,5-bisphosphate 3-kinase catalytic subunit delta isoform (Mus musculus, UniProt O35904).
T1 sequence (O35904 whole entry): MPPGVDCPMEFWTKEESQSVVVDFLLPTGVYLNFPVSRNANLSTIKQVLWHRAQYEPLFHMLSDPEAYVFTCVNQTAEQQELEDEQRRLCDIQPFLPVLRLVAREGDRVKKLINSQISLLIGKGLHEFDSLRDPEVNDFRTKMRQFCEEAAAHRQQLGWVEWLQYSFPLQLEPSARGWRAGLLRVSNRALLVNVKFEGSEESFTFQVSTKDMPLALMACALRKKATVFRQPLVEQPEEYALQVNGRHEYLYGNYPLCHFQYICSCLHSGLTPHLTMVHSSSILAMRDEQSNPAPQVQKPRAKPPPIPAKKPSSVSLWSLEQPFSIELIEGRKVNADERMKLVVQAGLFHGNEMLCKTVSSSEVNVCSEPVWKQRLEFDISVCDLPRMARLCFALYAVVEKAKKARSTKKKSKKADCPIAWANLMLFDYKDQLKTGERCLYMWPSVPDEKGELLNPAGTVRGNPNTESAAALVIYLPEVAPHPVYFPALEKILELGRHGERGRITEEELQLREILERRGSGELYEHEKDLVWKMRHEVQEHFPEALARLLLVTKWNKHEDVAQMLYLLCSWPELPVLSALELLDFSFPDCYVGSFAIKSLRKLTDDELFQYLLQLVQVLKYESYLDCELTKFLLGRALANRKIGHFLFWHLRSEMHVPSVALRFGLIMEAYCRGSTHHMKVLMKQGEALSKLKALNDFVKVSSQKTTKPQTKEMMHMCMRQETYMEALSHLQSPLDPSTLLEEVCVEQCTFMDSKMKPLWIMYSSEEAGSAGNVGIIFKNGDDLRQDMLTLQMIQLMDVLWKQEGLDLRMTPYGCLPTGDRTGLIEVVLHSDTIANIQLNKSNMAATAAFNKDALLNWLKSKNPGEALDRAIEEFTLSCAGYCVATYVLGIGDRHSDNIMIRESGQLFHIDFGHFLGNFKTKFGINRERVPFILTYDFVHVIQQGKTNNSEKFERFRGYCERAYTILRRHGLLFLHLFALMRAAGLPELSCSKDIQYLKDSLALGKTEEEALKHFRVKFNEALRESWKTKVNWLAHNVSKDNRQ
Kind of series: Inhibition of mouse PI3Kdelta.

Series [9] can be described thus: Plasma protein binding in Brown Norway rat at 10 mg/kg, po. As to conditions: read-out: PPB (converted). In kind it is ADME, organism-based.
A further series addresses T2, Cytochrome P450 2C8 (Homo sapiens, UniProt P10632).
T2 sequence (P10632 whole entry): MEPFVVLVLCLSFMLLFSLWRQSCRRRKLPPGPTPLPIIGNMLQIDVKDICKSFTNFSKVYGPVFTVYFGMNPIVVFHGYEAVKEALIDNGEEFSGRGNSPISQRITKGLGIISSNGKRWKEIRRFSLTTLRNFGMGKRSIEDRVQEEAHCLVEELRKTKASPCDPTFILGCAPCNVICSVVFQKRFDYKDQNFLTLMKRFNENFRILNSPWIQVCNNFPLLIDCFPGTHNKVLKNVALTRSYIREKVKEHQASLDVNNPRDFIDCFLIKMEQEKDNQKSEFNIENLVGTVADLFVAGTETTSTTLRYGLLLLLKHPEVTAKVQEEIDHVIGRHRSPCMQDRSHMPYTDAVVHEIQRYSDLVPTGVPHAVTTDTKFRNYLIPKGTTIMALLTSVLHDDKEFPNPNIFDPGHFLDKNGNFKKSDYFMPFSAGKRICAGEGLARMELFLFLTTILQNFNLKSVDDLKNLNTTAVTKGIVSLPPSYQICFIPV
Kind of series: Inhibition of CYP2C8 (unknown origin). The format is ADME.

Sequence of Sodium channel protein type 5 subunit alpha (Q14524 whole entry): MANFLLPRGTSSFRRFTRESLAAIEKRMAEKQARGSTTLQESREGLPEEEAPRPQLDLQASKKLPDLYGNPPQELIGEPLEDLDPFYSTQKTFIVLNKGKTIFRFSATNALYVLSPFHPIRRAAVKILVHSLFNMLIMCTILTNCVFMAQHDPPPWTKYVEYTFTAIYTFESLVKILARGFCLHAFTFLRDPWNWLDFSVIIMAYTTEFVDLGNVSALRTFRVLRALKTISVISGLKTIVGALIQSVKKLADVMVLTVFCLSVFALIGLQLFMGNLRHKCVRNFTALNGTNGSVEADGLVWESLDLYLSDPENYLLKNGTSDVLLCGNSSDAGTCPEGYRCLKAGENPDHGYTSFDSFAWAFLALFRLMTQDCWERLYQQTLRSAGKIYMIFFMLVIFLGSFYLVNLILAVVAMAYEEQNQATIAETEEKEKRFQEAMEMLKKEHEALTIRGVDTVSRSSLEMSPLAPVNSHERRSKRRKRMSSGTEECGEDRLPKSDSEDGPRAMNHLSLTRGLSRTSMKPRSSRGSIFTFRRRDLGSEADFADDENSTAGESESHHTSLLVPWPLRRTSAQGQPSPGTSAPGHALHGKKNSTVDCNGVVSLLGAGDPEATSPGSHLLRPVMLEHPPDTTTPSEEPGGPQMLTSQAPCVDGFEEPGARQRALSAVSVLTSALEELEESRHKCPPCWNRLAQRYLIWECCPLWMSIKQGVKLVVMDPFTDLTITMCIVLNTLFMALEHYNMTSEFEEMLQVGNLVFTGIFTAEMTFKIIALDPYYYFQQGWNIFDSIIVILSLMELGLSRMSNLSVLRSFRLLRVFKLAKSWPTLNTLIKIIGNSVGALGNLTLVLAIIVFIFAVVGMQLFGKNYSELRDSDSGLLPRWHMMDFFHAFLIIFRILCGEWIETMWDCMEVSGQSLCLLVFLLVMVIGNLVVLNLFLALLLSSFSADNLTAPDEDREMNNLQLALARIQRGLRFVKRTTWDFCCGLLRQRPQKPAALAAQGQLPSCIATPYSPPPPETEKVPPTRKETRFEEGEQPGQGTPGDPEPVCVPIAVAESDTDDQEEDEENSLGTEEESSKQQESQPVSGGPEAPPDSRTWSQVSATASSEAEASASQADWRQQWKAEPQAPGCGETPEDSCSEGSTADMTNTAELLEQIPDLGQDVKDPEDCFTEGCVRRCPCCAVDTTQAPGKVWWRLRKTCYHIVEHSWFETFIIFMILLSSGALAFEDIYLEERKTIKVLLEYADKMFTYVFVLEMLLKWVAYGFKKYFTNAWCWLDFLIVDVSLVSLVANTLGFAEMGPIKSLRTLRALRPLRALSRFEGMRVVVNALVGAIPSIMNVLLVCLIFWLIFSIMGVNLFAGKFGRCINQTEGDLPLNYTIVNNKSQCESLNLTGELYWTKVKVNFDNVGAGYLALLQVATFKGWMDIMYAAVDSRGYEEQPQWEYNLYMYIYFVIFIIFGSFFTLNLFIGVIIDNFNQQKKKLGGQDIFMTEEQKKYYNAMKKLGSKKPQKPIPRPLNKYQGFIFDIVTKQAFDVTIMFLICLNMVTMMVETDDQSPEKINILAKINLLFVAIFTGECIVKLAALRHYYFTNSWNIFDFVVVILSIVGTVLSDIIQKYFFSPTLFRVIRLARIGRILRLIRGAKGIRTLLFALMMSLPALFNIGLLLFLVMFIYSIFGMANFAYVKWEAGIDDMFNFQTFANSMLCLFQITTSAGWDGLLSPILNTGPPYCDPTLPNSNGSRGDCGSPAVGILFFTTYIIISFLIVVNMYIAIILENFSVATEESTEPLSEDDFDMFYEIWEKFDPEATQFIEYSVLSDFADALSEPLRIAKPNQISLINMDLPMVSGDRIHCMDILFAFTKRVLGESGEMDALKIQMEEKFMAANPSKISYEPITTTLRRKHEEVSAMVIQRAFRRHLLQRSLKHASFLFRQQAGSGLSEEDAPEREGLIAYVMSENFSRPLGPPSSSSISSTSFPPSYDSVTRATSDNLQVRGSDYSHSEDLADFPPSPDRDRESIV

As usually defined, the pKa is the pH at which an ionisable group is half protonated. Read a low pKa as a stronger acid or weaker base. By IC50 is commonly meant the concentration that inhibits the measured activity by half. The term Vd denotes the apparent volume that relates the amount in the body to the concentration in plasma or blood. In series [1], `CCn1c(-c2cnc(C)nc2)nc2c(N[C@H]3CCN(C(=O)C4CC4)C3)ncnc21` yielded a CL of 64 mL/min/kg. Moreover, the pKa in [2] came out at 3.06. Besides, the concentration is 110 nM in series [3] and 103 nM in [5]. In addition, the half-inhibitory concentration (IC50) in series [4] is over 50 µM; in [8] it was 0.0022 µM; on Cytochrome P450 2C8, over 50 µM. In series [6], this compound gave a Vd of 1.5 L/kg. In addition, the clearance in series [7] amounted to 45 mL/min/kg. In series [9], the fraction unbound was 0.59.
